The source of these data is ChEMBL document CHEMBL3046318, “Synthesis of a combinatorial library of amides and its evaluation against the fall armyworm, Spodoptera frugiperda” (2011).

Assay type in all cases: functional
The test system of assay [1] is Spodoptera frugiperda. As to the kind of experiment: Insecticidal activity against pupal phase Spodoptera frugiperda (fall armyworm) assessed as mortality at 100 mg/kg compound administration with artificial diet (reference value: 13.3%). An outline of the steps: (§1)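 Ingestion assay on first instar larvae (1 day old), 30 per treatment and per control. Compound was dissolved in acetone, mixed with the diet's ascorbic acid (1.8 g), dried under vacuum at 40 °C, then incorporated into a bean/wheat germ artificial diet at 1-100 mg kg-1. Mortality recorded for the larval phase, the pupal phase and the total cycle.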

Assay [2] has as its system Spodoptera frugiperda. As to the kind of experiment: Insecticidal activity against Spodoptera frugiperda (fall armyworm) during total cycle assessed as mortality at 50 mg/kg compound administration with artificial diet (reference value: 13.3%). The gist of the method: as §1
Assay [3] deals with Spodoptera frugiperda. Put plainly: Insecticidal activity against pupal phase Spodoptera frugiperda (fall armyworm) assessed as mortality at 1 mg/kg compound administration with artificial diet (reference value: 13.3%). The gist of the method:
as §1

Assay [4] deals with Spodoptera frugiperda. Put plainly: Insecticidal activity against Spodoptera frugiperda (fall armyworm) during total cycle assessed as mortality at 10 mg/kg compound administration with artificial diet (reference value: 13.3%). The gist of the method: as §1
For assay [5], the system named is Spodoptera frugiperda. Put plainly: Insecticidal activity against larval phase Spodoptera frugiperda (fall armyworm) assessed as mortality at 50 mg/kg compound administration with artificial diet (reference value: 6.66%). The gist of the method:
as §1

The test system of assay [6] is Spodoptera frugiperda. Put plainly: Insecticidal activity against Spodoptera frugiperda (fall armyworm) during total cycle assessed as mortality at 100 mg/kg compound administration with artificial diet (reference value: 13.3%). An outline of the steps: as §1
Assay [7] deals with Spodoptera frugiperda. As to the kind of experiment: Insecticidal activity against pupal phase Spodoptera frugiperda (fall armyworm) assessed as mortality at 10 mg/kg compound administration with artificial diet (reference value: 13.3%). An outline of the steps: as §1
Assay [8] concerns Spodoptera frugiperda. As to the kind of experiment: Insecticidal activity against 5 day old second instar larvae of Spodoptera frugiperda (fall armyworm) measured after 48 hr topical administration. An outline of the steps: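 Topical application to second instar larvae, 1 μL per insect in acetone (control: acetone alone). About 300 mg of artificial diet supplied 1 h after application. Mortality counted at 48 h. Five replicates. Single-sample screens of mixtures were run at 2000 mg L-1, with means compared by Tukey test (P ≤ 0.05). LD50 from log dose probit lines, with Abbott correction for control mortality.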

Assay [9] relates to Spodoptera frugiperda. As to the kind of experiment: Insecticidal activity against Spodoptera frugiperda (fall armyworm) during total cycle assessed as mortality at 1 mg/kg compound administration with artificial diet (reference value: 13.3%). The gist of the method:
as §1

For assay [10], the system named is Spodoptera frugiperda. Put plainly: Insecticidal activity against pupal phase Spodoptera frugiperda (fall armyworm) assessed as mortality at 50 mg/kg compound administration with artificial diet (reference value: 13.3%). An outline of the steps:
as §1

The subject of assay [11] is Spodoptera frugiperda. As to the kind of experiment: Insecticidal activity against larval phase Spodoptera frugiperda (fall armyworm) assessed as mortality at 1 mg/kg compound administration with artificial diet (reference value: 6.66%). An outline of the steps: as §1
The subject of assay [12] is Spodoptera frugiperda. Put plainly: Insecticidal activity against larval phase Spodoptera frugiperda (fall armyworm) assessed as mortality at 100 mg/kg compound administration with artificial diet (reference value: 6.66%). The gist of the method:
as §1

For assay [13], the system named is Spodoptera frugiperda. As to the kind of experiment: Insecticidal activity against larval phase Spodoptera frugiperda (fall armyworm) assessed as mortality at 10 mg/kg compound administration with artificial diet (reference value: 6.66%). An outline of the steps:
as §1

One may read the mortality as the share of the test organisms that died. For `O=C(/C=C/c1ccc(OC(F)(F)F)cc1)N1CCCCC1`, the mortality at 100 mg/kg came to 75% with Spodoptera frugiperda [1], 86.6% with Spodoptera frugiperda [6] and 55% in the assay with Spodoptera frugiperda [12]. For the same compound, the mortality at 50 mg/kg in the assay on Spodoptera frugiperda [2] was determined as 93.3%; in the assay with Spodoptera frugiperda [5], 73.3%; in the assay on Spodoptera frugiperda [10], 69.4%. Besides, the mortality at 1 mg/kg with Spodoptera frugiperda [3] is 61.4%; in the assay with Spodoptera frugiperda [9] it was 83.3%; in the assay on Spodoptera frugiperda [11] it was 65.8%. Also, the mortality at 10 mg/kg with Spodoptera frugiperda [4] turned out to be 86.6%; in the assay with Spodoptera frugiperda [7], 48.6%; in the assay on Spodoptera frugiperda [13], 63.3%. Moreover, the LD50 with Spodoptera frugiperda [8] worked out at 0.793 µg/mg.
On to `O=C(c1ccc(OC(F)(F)F)cc1)N1CCCCC1`, for which, in the assay with Spodoptera frugiperda [8], the LD50 is 8.15 µg/mg.
